Values after ≈ are worked out from the molar mass of the structure shown.
Key:
[1] = system: Mycobacterium tuberculosis; test: Antimycobacterial activity against non replicating persistent form of Mycobacterium tuberculosis H37Rv after 10 days by low oxygen recovery assay; format: functional; details: 240 h
Method in brief: (§1)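 M. tuberculosis H37Rv (ATCC 27294) was tested, in replicating form by MABA and in nonreplicating form by LORA, following published procedures. The value is the MIC, reported as the average of three individual determinations.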

[2] = system: Mycobacterium tuberculosis; test: Antimycobacterial activity against Mycobacterium tuberculosis H37Rv replicating form by alamar blue assay; format: functional; method in brief: as §1
Vero = test: Cytotoxicity against african green monkey Vero cells after 72 hrs; format: cell-based; details: Chlorocebus sabaeus
Candida albicans = test: Antimicrobial activity against Candida albicans; format: functional
Escherichia coli = test: Antimicrobial activity against Escherichia coli; format: functional
Staphylococcus aureus = test: Antimicrobial activity against Staphylococcus aureus; format: functional
[3] = system: Mycolicibacterium smegmatis; test: Antimicrobial activity against Mycobacterium smegmatis; format: functional

| Compound | MIC90 [1] | MIC90 [2] | IC50 (Vero) | MIC (Candida albicans) | MIC (Escherichia coli) | MIC (Staphylococcus aureus) | MIC [3] |
| --- | --- | --- | --- | --- | --- | --- | --- |
| CCOC(=O)c1cc(COc2cc(C(F)(F)F)nc3c(C(F)(F)F)cccc23)on1 | 12.2 µM (≈ 5.3 µg/mL) | 0.9 µM (≈ 0.391 µg/mL) |  |  |  |  |  |
| CCOC(=O)c1cc(/C=C/c2ccc(C(F)(F)F)cc2)on1 | 6.8 µM (≈ 2.12 µg/mL) | 3.9 µM (≈ 1.21 µg/mL) |  |  |  |  |  |
| CCOC(=O)c1cc(/C=C/c2ccccc2C(F)(F)F)on1 | 12.1 µM (≈ 3.77 µg/mL) | 3.9 µM (≈ 1.21 µg/mL) |  |  |  |  |  |
| CCOC(=O)c1cc(/C=C/c2ccco2)on1 | 50.2 µM (≈ 11.7 µg/mL) | 7.9 µM (≈ 1.84 µg/mL) | > 128 µM |  |  |  |  |
| CCOC(=O)c1cc(CCc2cc(O)cc(O)c2)on1 | > 128 µM | > 128 µM |  |  |  |  |  |
| CCOC(=O)c1cc(/C=C\c2cccc(OC)n2)on1 | 45.9 µM (≈ 12.6 µg/mL) | 27.5 µM (≈ 7.54 µg/mL) |  |  |  |  |  |
| CCOC(=O)c1cc(/C=C/c2c(Cl)ccc(C)c2F)on1 | 7 µM (≈ 2.17 µg/mL) | 3.5 µM (≈ 1.08 µg/mL) | > 128 µM |  |  |  |  |
| CCOC(=O)c1cc(/C=C/c2ccccc2CC)on1 | 2 µM (≈ 0.543 µg/mL) | 0.98 µM (≈ 0.266 µg/mL) | > 128 µM |  |  |  |  |
| CCCCOC(=O)c1cc(/C=C/c2ccc(OC)nc2)on1 | 6.7 µM (≈ 2.03 µg/mL) | 2 µM (≈ 0.605 µg/mL) |  |  |  |  |  |
| CCOC(=O)c1cc(/C=C/c2ccnc3ccccc23)on1 | 2.6 µM (≈ 0.765 µg/mL) | 0.2 µM (≈ 0.0589 µg/mL) |  |  |  |  |  |
| CCOC(=O)c1cc(/C=C/c2ccc(C)c3ccccc23)on1 | 3.6 µM (≈ 1.11 µg/mL) | 17.3 µM (≈ 5.32 µg/mL) | > 128 µM |  |  |  |  |
| CCOC(=O)c1cc(/C=C/c2ccc(N3CCN(C)CC3)cc2)on1 | 37.4 µM (≈ 12.8 µg/mL) | 15.2 µM (≈ 5.19 µg/mL) |  |  |  |  |  |
| CCOC(=O)c1cc(/C=C/c2ccc(F)cc2F)on1 | 13.8 µM (≈ 3.85 µg/mL) | 5.3 µM (≈ 1.48 µg/mL) | > 128 µM |  |  |  |  |
| CCOC(=O)c1cc(/C=C/c2cc(Cl)cc(Cl)c2)on1 | 5.9 µM (≈ 1.84 µg/mL) | 5.4 µM (≈ 1.69 µg/mL) | > 128 µM |  |  |  |  |
| O=C(O)c1cc(/C=C/c2cccc(C(F)(F)F)c2)on1 | > 128 µM | > 128 µM |  |  |  |  |  |
| CCOC(=O)c1cc(/C=C/c2ccccc2)on1 | 18 µM (≈ 4.38 µg/mL) | 11.7 µM (≈ 2.85 µg/mL) |  |  |  |  |  |
| CCCCOC(=O)c1cc(/C=C/c2ccnc3ccc(OC)cc23)on1 | 1.8 µM (≈ 0.634 µg/mL) | 1.1 µM (≈ 0.388 µg/mL) | > 128 µM |  |  |  |  |
| CCOC(=O)c1cc(/C=C/c2cc(OCc3ccccc3)cc(OCc3ccccc3)c2)on1 | 4.7 µM (≈ 2.14 µg/mL) | 6.3 µM (≈ 2.87 µg/mL) | > 128 µM |  |  |  |  |
| CCOC(=O)c1cc(/C=C/c2ccsc2)on1 | 26.9 µM (≈ 6.71 µg/mL) | 1.6 µM (≈ 0.399 µg/mL) | > 128 µM |  |  |  |  |
| O=C(O)c1cc(/C=C/c2cccc3ccccc23)on1 | > 128 µM | > 128 µM |  |  |  |  |  |
| CCCCCCCCOC(=O)c1cc(/C=C/c2c(Cl)cncc2Cl)on1 | 9.2 µM (≈ 3.66 µg/mL) | 10.9 µM (≈ 4.33 µg/mL) | > 128 µM |  |  |  |  |
| CCCCCCC(C)OC(=O)c1cc(/C=C/c2c(Cl)cncc2Cl)on1 (stereo not given) | 24.2 µM (≈ 9.61 µg/mL) | 8.3 µM (≈ 3.3 µg/mL) | > 128 µM |  |  |  |  |
| CCOC(=O)c1cc(/C=C/c2cccc(OC)c2)on1 | 8.8 µM (≈ 2.4 µg/mL) | 3.7 µM (≈ 1.01 µg/mL) | > 128 µM |  |  |  |  |
| CCOC(=O)c1cc(/C=C/c2cc(F)cc(F)c2)on1 | 8.9 µM (≈ 2.49 µg/mL) | 3.7 µM (≈ 1.03 µg/mL) | > 128 µM |  |  |  |  |
| CCOC(=O)c1cc(/C=C/c2ccccc2SC)on1 | 7.8 µM (≈ 2.26 µg/mL) | 0.96 µM (≈ 0.278 µg/mL) | > 128 µM |  |  |  |  |
| CCOC(=O)c1cc(/C=C/c2cccc(N)c2)on1 | 20.7 µM (≈ 5.35 µg/mL) | 7.5 µM (≈ 1.94 µg/mL) | > 128 µM |  |  |  |  |

| Compound | MIC90 [1] | MIC90 [2] | IC50 (Vero) | MIC (Candida albicans) | MIC (Escherichia coli) | MIC (Staphylococcus aureus) | MIC [3] |
| --- | --- | --- | --- | --- | --- | --- | --- |
| CCOC(=O)c1cc(/C=C/c2cccc(C(C)C)c2)on1 | 8.3 µM (≈ 2.37 µg/mL) | 3.1 µM (≈ 0.885 µg/mL) | > 128 µM |  |  |  |  |
| CCOC(=O)c1cc(/C=C/c2cc(OC)cc(OC)c2)on1 | 3.6 µM (≈ 1.09 µg/mL) | 2 µM (≈ 0.607 µg/mL) | > 128 µM |  |  |  |  |
| CCOC(=O)c1cc(/C=C/c2ccc(OC)nc2)on1 | 86.6 µM (≈ 23.8 µg/mL) | 1.4 µM (≈ 0.384 µg/mL) | > 128 µM |  |  |  |  |
| CCOC(=O)c1cc(/C=C/c2cccc(Cl)c2)on1 | 6.7 µM (≈ 1.86 µg/mL) | 2.3 µM (≈ 0.639 µg/mL) | > 128 µM |  |  |  |  |
| CCOC(=O)c1cc(/C=C\c2cc(F)cc(F)c2)on1 | 12.3 µM (≈ 3.43 µg/mL) | 29.2 µM (≈ 8.15 µg/mL) | > 128 µM |  |  |  |  |
| CCC(CC)OC(=O)c1cc(/C=C/c2c(Cl)cncc2Cl)on1 | 8.9 µM (≈ 3.16 µg/mL) | 7.9 µM (≈ 2.81 µg/mL) | > 128 µM |  |  |  |  |
| CCOC(=O)c1cc(/C=C/c2cccc(C(F)(F)F)c2)on1 | 21.1 µM (≈ 6.57 µg/mL) | 0.73 µM (≈ 0.227 µg/mL) | > 128 µM | > 100 µM | > 100 µM | > 100 µM | > 100 µM |
| CCOC(=O)c1cc(/C=C/c2cccc(C)c2)on1 | 7.4 µM (≈ 1.9 µg/mL) | 6.5 µM (≈ 1.67 µg/mL) | > 128 µM |  |  |  |  |
| CCOC(=O)c1cc(/C=C/c2cccc3ccccc23)on1 | 4 µM (≈ 1.17 µg/mL) | 1.6 µM (≈ 0.469 µg/mL) | > 128 µM |  |  |  |  |
| Clc1cncc(Cl)c1/C=C/c1ccno1 | > 128 µM | > 128 µM |  |  |  |  |  |
| CCOC(=O)c1cc(/C=C/c2c(Cl)cccc2Cl)on1 | 3.5 µM (≈ 1.09 µg/mL) | 2.5 µM (≈ 0.78 µg/mL) |  |  |  |  |  |
| CCOC(=O)c1cc(CCc2cccc(C(F)(F)F)c2)on1 | 15.6 µM (≈ 4.89 µg/mL) | 14.2 µM (≈ 4.45 µg/mL) |  |  |  |  |  |
| CCOC(=O)c1cc(/C=C/c2ccc(OC)cc2F)on1 | 10.7 µM (≈ 3.12 µg/mL) | 3.8 µM (≈ 1.11 µg/mL) |  |  |  |  |  |
| CCOC(=O)c1cc(/C=C/c2cccc(O)c2)on1 | 28.7 µM (≈ 7.44 µg/mL) | 7.8 µM (≈ 2.02 µg/mL) | > 128 µM |  |  |  |  |
| O=C(OCCCC1CCCC1)c1cc(/C=C/c2c(Cl)cncc2Cl)on1 | 9.3 µM (≈ 3.68 µg/mL) | 7.3 µM (≈ 2.89 µg/mL) |  |  |  |  |  |
| CCOC(=O)c1cc(/C=C/c2cccc(OC)n2)on1 | 16 µM (≈ 4.39 µg/mL) | 3.8 µM (≈ 1.04 µg/mL) |  |  |  |  |  |
| CCOC(=O)c1cc(/C=C\c2cccc([N+](=O)[O-])c2)on1 | 10.9 µM (≈ 3.14 µg/mL) | 5.4 µM (≈ 1.56 µg/mL) | > 128 µM |  |  |  |  |
| CCOC(=O)c1cc(/C=C/c2c(Cl)cncc2Cl)on1 | 5.1 µM (≈ 1.6 µg/mL) | 0.59 µM (≈ 0.185 µg/mL) | > 128 µM | > 100 µM | > 100 µM | > 100 µM | 94.4 µM (≈ 29.6 µg/mL) |
| CCCCOC(=O)c1cc(/C=C/c2cccc(OC)c2)on1 | 7.6 µM (≈ 2.29 µg/mL) | 1.8 µM (≈ 0.542 µg/mL) |  |  |  |  |  |
| CCOC(=O)c1cc(/C=C/c2ccnc3ccc(OC)cc23)on1 | 1.1 µM (≈ 0.357 µg/mL) | 0.4 µM (≈ 0.13 µg/mL) |  |  |  |  |  |
| CCOC(=O)c1cc(/C=C/c2cccc([N+](=O)[O-])c2)on1 | 5.1 µM (≈ 1.47 µg/mL) | 1.2 µM (≈ 0.346 µg/mL) | > 128 µM |  |  |  |  |
| CCOC(=O)c1cc(/C=C/c2ccncc2)on1 | 52.4 µM (≈ 12.8 µg/mL) | 15.5 µM (≈ 3.79 µg/mL) | > 128 µM |  |  |  |  |
| NNC(=O)c1ccncc1 [ISONIAZID] | > 128 µM | 0.84 µM (≈ 0.115 µg/mL) | 128 µM |  |  |  |  |
| COc1c(N2C[C@@H]3CCCN[C@@H]3C2)c(F)cc2c(=O)c(C(=O)O)cn(C3CC3)c12 [MOXIFLOXACIN] | > 128 µM | 0.46 µM (≈ 0.185 µg/mL) |  |  |  |  |  |
| CO[C@H]1/C=C/O[C@@]2(C)Oc3c(C)c(O)c4c(O)c(c(/C=N/N5CCN(C)CC5)c(O)c4c3C2=O)NC(=O)/C(C)=C\C=C\[C@H](C)[C@H](O)[C@@H](C)[C@@H](O)[C@@H](C)[C@H](OC(C)=O)[C@@H]1C [RIFAMPIN] | 1.9 µM (≈ 1.56 µg/mL) | 0.1 µM (≈ 0.0823 µg/mL) |  |  |  |  |  |

Source: ChEMBL document CHEMBL1155230, “Synthesis, biological evaluation, and structure-activity relationships for 5-[(E)-2-arylethenyl]-3-isoxazolecarboxylic acid alkyl ester derivatives as valuable antitubercular chemotypes” (J Med Chem, 2009)
